In ChEMBL document CHEMBL1154243, “Chemical Constituents of the Roots of Euphorbia micractina” (J Nat Prod, 2009):
Activity calls are given as the source filed them. No cut-off for these calls is given here.

The compounds below were run against T1, Tyrosine-protein phosphatase non-receptor type 1 (Homo sapiens) (UniProt P18031) (assay: Inhibition of GST-tagged human PTP1B). Conditions: not given.
T1 sequence (whole entry): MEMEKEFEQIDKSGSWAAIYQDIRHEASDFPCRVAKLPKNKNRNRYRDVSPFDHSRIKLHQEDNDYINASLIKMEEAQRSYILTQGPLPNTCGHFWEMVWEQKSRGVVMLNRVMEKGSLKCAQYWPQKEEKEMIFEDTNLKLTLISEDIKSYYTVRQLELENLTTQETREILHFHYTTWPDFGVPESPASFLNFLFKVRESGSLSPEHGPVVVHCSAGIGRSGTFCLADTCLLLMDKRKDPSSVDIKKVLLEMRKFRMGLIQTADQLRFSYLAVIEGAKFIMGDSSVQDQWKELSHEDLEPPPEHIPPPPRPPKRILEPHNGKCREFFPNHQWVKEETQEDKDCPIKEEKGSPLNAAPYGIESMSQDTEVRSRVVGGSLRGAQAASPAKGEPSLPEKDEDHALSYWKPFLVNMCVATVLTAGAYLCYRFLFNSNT

SMILES | inhibition
CC1=C2C=C3CC[C@@H]4C(C)(C)[C@@H](O)CC[C@@]4(C)[C@@H]3C[C@H]2OC1=O | inactive
CC1(C)CC[C@]2(CO)CC[C@]3(C)C(=CC[C@@H]4[C@@]5(C)CC[C@H](O)C(C)(C)[C@@H]5CC[C@]43C)[C@@H]2C1 | inactive
C=C(C)[C@@H]1CC[C@]2(CO)CC[C@]3(C)[C@H](CC[C@@H]4[C@@]5(C)CC[C@H](O)C(C)(C)[C@@H]5CC[C@]43C)[C@@H]12 [BETULIN] | inactive
C=C(C)[C@@H](CC[C@H](C)[C@@H]1CC[C@]2(C)C3=C(CC[C@@]12C)[C@@]1(C)CC[C@H](O)C(C)(C)[C@@H]1CC3=O)OO | inactive
C=C(C)[C@H](CC[C@@H](C)[C@@H]1CC[C@]2(C)C3=C(CC[C@@]12C)[C@@]1(C)CC[C@H](O)C(C)(C)[C@@H]1CC3=O)OO | inactive
C[C@@H](C/C=C/C(C)(C)OO)[C@@H]1CC[C@]2(C)C3=C(C(=O)C[C@@]12C)[C@@]1(C)CC[C@H](O)C(C)(C)[C@@H]1CC3=O | inactive
COc1ccc(C(=O)OCCc2ccc(O)cc2)cc1 | inactive
CC1=C2C=C3CC[C@@H]4C(C)(C)C(=O)CC[C@@]4(C)[C@@H]3C[C@H]2OC1=O | inactive
CC1=C2C=C3CC[C@@H]4C(C)(C)[C@H](O)CC[C@@]4(C)[C@@H]3C[C@H]2OC1=O | inactive
O=C(O)/C=C/c1ccccc1 | inactive
C=C(C)[C@H](CC[C@H](C)[C@@H]1CC[C@]2(C)C3=C(CC[C@@]12C)[C@@]1(C)CC[C@H](O)C(C)(C)[C@@H]1CC3=O)OO | inactive
CC[C@H](CC[C@@H](C)[C@H]1CC[C@H]2[C@@H]3CC=C4C[C@@H](O)CC[C@]4(C)[C@H]3CC[C@]12C)C(C)C | inactive

What follows are compounds tested on A2780 (assay: Cytotoxicity against human A2780 cells after 4 days by MTT assay). Conditions: not given.
Type: functional, cell-based

SMILES | Activity
CC1=C2C=C3CC[C@@H]4C(C)(C)[C@@H](O)CC[C@@]4(C)[C@@H]3C[C@H]2OC1=O | inactive
CC1(C)CC[C@]2(CO)CC[C@]3(C)C(=CC[C@@H]4[C@@]5(C)CC[C@H](O)C(C)(C)[C@@H]5CC[C@]43C)[C@@H]2C1 | inactive
C=C(C)[C@@H](CC[C@H](C)[C@@H]1CC[C@]2(C)C3=C(CC[C@@]12C)[C@@]1(C)CC[C@H](O)C(C)(C)[C@@H]1CC3=O)OO | inactive
C=C(C)[C@H](CC[C@@H](C)[C@@H]1CC[C@]2(C)C3=C(CC[C@@]12C)[C@@]1(C)CC[C@H](O)C(C)(C)[C@@H]1CC3=O)OO | inactive
C[C@@H](C/C=C/C(C)(C)OO)[C@@H]1CC[C@]2(C)C3=C(C(=O)C[C@@]12C)[C@@]1(C)CC[C@H](O)C(C)(C)[C@@H]1CC3=O | inactive
COc1ccc(C(=O)OCCc2ccc(O)cc2)cc1 | inactive
CC1=C2C=C3CC[C@@H]4C(C)(C)C(=O)CC[C@@]4(C)[C@@H]3C[C@H]2OC1=O | inactive
CC1=C2C=C3CC[C@@H]4C(C)(C)[C@H](O)CC[C@@]4(C)[C@@H]3C[C@H]2OC1=O | inactive
O=C(O)/C=C/c1ccccc1 | inactive
C=C(C)[C@H](CC[C@H](C)[C@@H]1CC[C@]2(C)C3=C(CC[C@@]12C)[C@@]1(C)CC[C@H](O)C(C)(C)[C@@H]1CC3=O)OO | inactive
CC[C@H](CC[C@@H](C)[C@H]1CC[C@H]2[C@@H]3CC=C4C[C@@H](O)CC[C@]4(C)[C@H]3CC[C@]12C)C(C)C | inactive

Same assay, conditions: A2780, 96 h

SMILES | IC50 [µM]
C=C(C)[C@@H]1CC[C@]2(CO)CC[C@]3(C)[C@H](CC[C@@H]4[C@@]5(C)CC[C@H](O)C(C)(C)[C@@H]5CC[C@]43C)[C@@H]12 [BETULIN] | 6.1

The compounds below were run on Human immunodeficiency virus 1 (assay: Antiviral activity against HIV-1 NL4-3 expressing VSV-G envelope infected in human 293T cells assessed as inhibition of viral replication after 48 hrs by Luciferase reporter gene assay). Conditions: not given.
Type: functional, organism-based
Method in brief: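 VSV-G-pseudotyped, env-deficient pNL4-3.luc.R-E- virions made by calcium phosphate cotransfection of 293 cells, then filtered. Virions quantified by p24 ELISA and diluted to 0.2 ng p24/mL. Compounds added 15 min before virus, with solvent-only blank. Luciferase in lysates read 48 h post-infection. Zidovudine served as positive control.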

SMILES | Activity | inhibition
CC1=C2C=C3CC[C@@H]4C(C)(C)[C@@H](O)CC[C@@]4(C)[C@@H]3C[C@H]2OC1=O | inactive | –
CC1(C)CC[C@]2(CO)CC[C@]3(C)C(=CC[C@@H]4[C@@]5(C)CC[C@H](O)C(C)(C)[C@@H]5CC[C@]43C)[C@@H]2C1 | inactive | –
C=C(C)[C@@H]1CC[C@]2(CO)CC[C@]3(C)[C@H](CC[C@@H]4[C@@]5(C)CC[C@H](O)C(C)(C)[C@@H]5CC[C@]43C)[C@@H]12 [BETULIN] | inactive | –
C=C(C)[C@@H](CC[C@H](C)[C@@H]1CC[C@]2(C)C3=C(CC[C@@]12C)[C@@]1(C)CC[C@H](O)C(C)(C)[C@@H]1CC3=O)OO | – | inactive
C=C(C)[C@H](CC[C@@H](C)[C@@H]1CC[C@]2(C)C3=C(CC[C@@]12C)[C@@]1(C)CC[C@H](O)C(C)(C)[C@@H]1CC3=O)OO | – | inactive
C[C@@H](C/C=C/C(C)(C)OO)[C@@H]1CC[C@]2(C)C3=C(C(=O)C[C@@]12C)[C@@]1(C)CC[C@H](O)C(C)(C)[C@@H]1CC3=O | – | inactive
COc1ccc(C(=O)OCCc2ccc(O)cc2)cc1 | inactive | –
CC1=C2C=C3CC[C@@H]4C(C)(C)C(=O)CC[C@@]4(C)[C@@H]3C[C@H]2OC1=O | inactive | –
CC1=C2C=C3CC[C@@H]4C(C)(C)[C@H](O)CC[C@@]4(C)[C@@H]3C[C@H]2OC1=O | inactive | –
O=C(O)/C=C/c1ccccc1 | inactive | –
C=C(C)[C@H](CC[C@H](C)[C@@H]1CC[C@]2(C)C3=C(CC[C@@]12C)[C@@]1(C)CC[C@H](O)C(C)(C)[C@@H]1CC3=O)OO | – | inactive
CC[C@H](CC[C@@H](C)[C@H]1CC[C@H]2[C@@H]3CC=C4C[C@@H](O)CC[C@]4(C)[C@H]3CC[C@]12C)C(C)C | inactive | –
